Laboratory results from ChEMBL document CHEMBL1137654, “Activity of an antimicrobial peptide mimetic against planktonic and biofilm cultures of oral pathogens” (2007).
Values after ≈ are worked out from the molar mass of the structure shown. Blank lines part the entries; values can stand above or below the compound they belong to. Active and inactive are the calls of the source. The rule behind the calls is not given here.

Legend:
RAW264.7 [1] = assay: Inhibition of Pseudomonas aeruginosa LPS-induced TNFalpha production in mouse RAW264.7 cells at 7 nM after 6 hrs by ELISA; type: functional, cell-based
Procedure, shortened: (§1)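 RAW 264.7 macrophages plated overnight at 1 × 10⁶ cells/well, then stimulated with 100 ng/ml LPS together with test agent for 6 h at 37°C. TNF-α in the medium measured by mouse TNF-α ELISA. Triplicate; SE; t test.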

Candida albicans [2] = assay: Antifungal activity against Candida albicans ATCC 90028 after 24 hrs by broth microdilution assay; type: functional; settings: ATCC 90028, 24 h
Procedure, shortened: (§2)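 CLSI M27-A2 broth microdilution. Colonies from 24-h YPD agar culture suspended in 0.85% saline, set to 0.5 McFarland (OD 530 nm). Final inoculum 0.5–2.5 × 10³ CFU/ml in RPMI 1640 + 0.165 M MOPS pH 7.0. DMSO stock diluted to final 0.016–16 μg/ml. 35°C, visual read at 24 h against the drug-free well. Duplicate.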

Nucleic Acid [3] = assay: Binding affinity to double stranded DNA retardation of oligonucleotide movement by agarose gel electrophoresis; type: nucleic-acid assay
Candida albicans [4] = assay: Antifungal activity against Candida albicans 44 after 24 hrs by broth microdilution assay; type: functional; settings: Candida albicans, 44, 24 h; procedure, shortened: as §2
Candida dubliniensis = assay: Antifungal activity against Candida dubliniensis NCPF3949 after 24 hrs by broth microdilution assay; type: functional; settings: NCPF3949, 24 h; procedure, shortened: as §2
Streptococcus mutans [5] = assay: Antibacterial activity against Streptococcus mutans ATCC 33402 in presence of 25% human saliva; type: functional
Staphylococcus aureus [6] = assay: Antibacterial activity against Staphylococcus aureus ATCC 27660 after 18 to 24 hrs; type: functional
Procedure, shortened: (§3)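 Exponential-phase overnight culture in the organism's growth medium, adjusted to 4.5 × 10⁵ CFU/ml and added to serial compound dilutions in 96-well plates; 37°C for 18 to 24 h in a humidified container. MIC = lowest concentration preventing visible turbidity. Triplicate.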

Porphyromonas gingivalis [7] = assay: Antibacterial activity against Porphyromonas gingivalis ATCC 53978 after 24 to 48 hrs; type: functional
Procedure, shortened: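 P. gingivalis MBC, anaerobic, from MIC plates run in cooked meat medium and TSB: the MIC well and one dilution above and below plated; lowest concentration with no visible agar growth after 24 to 48 h.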

Streptococcus mutans [8] = assay: Antibacterial activity against Streptococcus mutans isolate N32 after 24 to 48 hrs; type: functional
Procedure, shortened: (§4)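 MBC: wells at the MIC plus one dilution above and below plated on agar; after 24 to 48 h growth, MBC = lowest concentration giving no visible growth on the agar surface.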

Streptococcus mutans [9] = assay: Antibacterial activity against Streptococcus mutans ATCC 33402 assessed as inhibition of biofilm formation at >1 ug/ml in presence of 1% sucrose by crystal violet staining; type: functional, organism-based
Nakaseomyces glabratus = assay: Antifungal activity against Candida glabrata ATCC 90030 after 24 hrs by broth microdilution assay; type: functional; settings: ATCC 90030, 24 h; procedure, shortened: as §2
Streptococcus mutans [10] = assay: Antibacterial activity against Streptococcus mutans isolate N43 after 18 to 24 hrs; type: functional; procedure, shortened: as §3
Streptococcus mutans [11] = assay: Antibacterial activity against Streptococcus mutans ATCC 33402 biofilms assessed as log reduction of viable bacteria at 50 ug/ml; type: functional
Procedure, shortened: (§5)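 1 × 10⁵ CFU grown 2 days in BHI + 1% sucrose, then compound added for 24 h. Biofilms washed with PBS, disrupted by sonication (30 s) in 2 ml PBS, serially diluted and plated on mitis agar for viable counts.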

Streptococcus mutans [12] = assay: Antibacterial activity against Streptococcus mutans ATCC 33402 after 24 to 48 hrs; type: functional; procedure, shortened: as §4
Pichia kudriavzevii = assay: Antifungal activity against Candida krusei ATCC 6258 after 24 hrs by broth microdilution assay; type: functional; settings: ATCC 6258, 24 h; procedure, shortened: as §2
Streptococcus mutans [13] = assay: Antibacterial activity against Streptococcus mutans ATCC 33402 biofilms assessed as inhibition of adherent biomass growth at >2.5 ug/ml in presence of 1% sucrose by crystal violet staining; type: functional, organism-based
Procedure, shortened: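 1 × 10⁵ CFU seeded in 96-well plates in BHI + 1% sucrose to form a biofilm, then exposed to increasing concentrations. After PBS washes to remove planktonic cells, methanol fixation and crystal violet staining, absorbance read at 595 nm. Reported as change from day-2 cultures before compound addition. Triplicate; SD.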

[14] = test system: Aggregatibacter actinomycetemcomitans; assay: Antibacterial activity against Actinobacillus actinomycetemcommitans CU1000 after 24 to 48 hrs; type: functional; procedure, shortened: as §4
Streptococcus mutans [15] = assay: Antibacterial activity against Streptococcus mutans ATCC 33402 in presence of 30 nM single stranded DNA; type: functional, organism-based
Streptococcus mutans [16] = assay: Antibacterial activity against Streptococcus mutans ATCC 33402 assessed as log cell killing at 10 times MIC within 1 minute by time kill study; type: functional
Candida parapsilosis = assay: Antifungal activity against Candida parapsilosis ATCC 22019 after 24 hrs by broth microdilution assay; type: functional; settings: Lodderomyces parapsilosis, ATCC 22019, 24 h; procedure, shortened: as §2
Streptococcus mutans [17] = assay: Antibacterial activity against Streptococcus mutans ATCC 33402 in presence of 50% human saliva; type: functional
Streptococcus mutans [18] = assay: Antibacterial activity against Streptococcus mutans ATCC 33402 after 18 to 24 hrs; type: functional; procedure, shortened: as §3
Nucleic Acid [19] = assay: Binding affinity to single stranded GC-rich oligonucleotide assessed as retardation of oligonucleotide movement by agarose gel electrophoresis; type: nucleic-acid assay
Porphyromonas gingivalis [20] = assay: Antibacterial activity against Porphyromonas gingivalis ATCC 53978 after 18 to 24 hrs; type: functional
Procedure, shortened: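 P. gingivalis maintained in cooked meat medium with glucose, hemin and vitamin K at 37°C, anaerobic. MIC run in both cooked meat medium and TSB: 4.5 × 10⁵ CFU/ml with serial dilutions, 18 to 24 h, lowest concentration without visible turbidity. Triplicate.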

Candida tropicalis = assay: Antifungal activity against Candida tropicalis ATCC 750 after 24 hrs by broth microdilution assay; type: functional; settings: ATCC 750, 24 h; procedure, shortened: as §2
Streptococcus mutans [21] = assay: Antibacterial activity against Streptococcus mutans ATCC 33402 in presence of 10% human saliva; type: functional
Actinomyces viscosus [22] = assay: Antibacterial activity against Actinomyces viscosus after 24 to 48 hrs; type: functional; procedure, shortened: as §4
Streptococcus mutans [23] = assay: Antibacterial activity against Streptococcus mutans ATCC 33402 biofilms assessed as bacterial dead cells at 50 ug/ml after 24 hrs by fluorescence confocal microscopy; type: functional, organism-based
Procedure, shortened: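 2-day sucrose biofilms treated 24 h with 0 or 50 μg/ml, washed three times with PBS, stained 15 min in the dark with LIVE/DEAD dye diluted 1:1,000, washed once. Imaged by confocal laser scanning microscopy at 488 and 543 nm, side and top views.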

Nucleic Acid [24] = assay: Binding affinity to single stranded AT-rich oligonucleotide assessed as retardation of oligonucleotide movement by agarose gel electrophoresis; type: nucleic-acid assay
[25] = test system: Aggregatibacter actinomycetemcomitans; assay: Antibacterial activity against Actinobacillus actinomycetemcommitans CU1000 after 18 to 24 hrs; type: functional; procedure, shortened: as §3
Streptococcus mutans [26] = assay: Antibacterial activity against Streptococcus mutans ATCC 33402 assessed as log cell killing at MIC after 1 hr by time kill study; type: functional, organism-based
Streptococcus mutans [27] = assay: Antibacterial activity against Streptococcus mutans isolate N43 after 24 to 48 hrs; type: functional; procedure, shortened: as §4
Candida albicans [28] = assay: Antifungal activity against Candida albicans M70 after 24 hrs by broth microdilution assay; type: functional; settings: M70, 24 h; procedure, shortened: as §2
RAW264.7 [29] = assay: Inhibition of Pseudomonas aeruginosa LPS-induced TNFalpha production in mouse RAW264.7 cells at 9.5 nM after 6 hrs by ELISA; type: functional, cell-based; procedure, shortened: as §1
Actinomyces viscosus [30] = assay: Antibacterial activity against Actinomyces viscosus after 18 to 24 hrs; type: functional; procedure, shortened: as §3
Streptococcus mutans [31] = assay: Antibacterial activity against Streptococcus mutans isolate N32 after 18 to 24 hrs; type: functional; procedure, shortened: as §3
Staphylococcus aureus [32] = assay: Antibacterial activity against Staphylococcus aureus ATCC 27660 after 24 to 48 hrs; type: functional; procedure, shortened: as §4
Streptococcus mutans [33] = assay: Antibacterial activity against Streptococcus mutans ATCC 33402 biofilms assessed as log reduction of viable bacteria at 500 ug/ml; type: functional, organism-based; procedure, shortened: as §5

Compound: POLYMYXIN B
Activity (RAW264.7 [1]): Active

MIC (Candida albicans [2]): 1 µg/mL (≈ 1.91 µM) | Activity (Nucleic Acid [3]): Active | MIC (Candida albicans [4]): 0.5 µg/mL (≈ 0.957 µM) | MIC (Candida dubliniensis): 1 µg/mL (≈ 1.91 µM) | MIC (Streptococcus mutans [5]): 1 µg/mL | MIC (Staphylococcus aureus [6]): 0.25 µg/mL (≈ 0.479 µM) | MIC (Nakaseomyces glabratus): 1 µg/mL (≈ 1.91 µM) | MIC (Streptococcus mutans [10]): 0.5 µg/mL (≈ 0.957 µM) | MIC (Pichia kudriavzevii): 1 µg/mL (≈ 1.91 µM) | MIC (Candida parapsilosis): 1 µg/mL (≈ 1.91 µM) | MIC (Streptococcus mutans [17]): 0.5 µg/mL | MIC (Streptococcus mutans [18]): 0.5 µg/mL (≈ 0.957 µM) | Activity (Nucleic Acid [19]): Active | MIC (Porphyromonas gingivalis [20]): 2.5 µg/mL (≈ 4.79 µM) | MIC (Candida tropicalis): 1 µg/mL (≈ 1.91 µM) | MIC (Streptococcus mutans [21]): 1 µg/mL | Activity (Nucleic Acid [24]): Active | MIC [25]: 0.4 µg/mL (≈ 0.766 µM) | MIC (Candida albicans [28]): 0.5 µg/mL (≈ 0.957 µM) | MIC (Actinomyces viscosus [30]): 0.8 µg/mL (≈ 1.53 µM) | MIC (Streptococcus mutans [31]): 0.5 µg/mL (≈ 0.957 µM)
Compound: NCCc1cc(Br)cc(C#Cc2cccc(C#Cc3cc(Br)cc(CCN)c3)c2)c1
MFC (Candida albicans [2]): 2 µg/mL (≈ 3.83 µM) | MFC (Candida albicans [4]): 1 µg/mL (≈ 1.91 µM) | MFC (Candida dubliniensis): 2 µg/mL (≈ 3.83 µM) | MBC (Porphyromonas gingivalis [7]): 2.5 µg/mL (≈ 4.79 µM) | MBC (Streptococcus mutans [8]): 1.25 µg/mL (≈ 2.39 µM) | Activity (Streptococcus mutans [9]): Active | MFC (Nakaseomyces glabratus): 2 µg/mL (≈ 3.83 µM) | Activity (Streptococcus mutans [11]): 3 | MBC (Streptococcus mutans [12]): 1.25 µg/mL (≈ 2.39 µM) | MFC (Pichia kudriavzevii): 2 µg/mL (≈ 3.83 µM) | Activity (Streptococcus mutans [13]): Active | MBC [14]: 1.5 µg/mL (≈ 2.87 µM) | Activity (Streptococcus mutans [15]): Active | Activity (Streptococcus mutans [16]): >2 | MFC (Candida parapsilosis): 2 µg/mL (≈ 3.83 µM) | MFC (Candida tropicalis): 2 µg/mL (≈ 3.83 µM) | MBC (Actinomyces viscosus [22]): 1.5 µg/mL (≈ 2.87 µM) | Activity (Streptococcus mutans [23]): Active | Activity (Streptococcus mutans [26]): Active | MBC (Streptococcus mutans [27]): 1.25 µg/mL (≈ 2.39 µM) | MFC (Candida albicans [28]): 1 µg/mL (≈ 1.91 µM) | Activity (RAW264.7 [29]): Active | MBC (Staphylococcus aureus [32]): 0.8 µg/mL (≈ 1.53 µM)

Compound: CN(C)[C@@H]1C(O)=C(C(N)=O)C(=O)[C@@]2(O)C(O)=C3C(=O)c4c(O)cccc4[C@@](C)(O)[C@H]3C[C@@H]12
Activity (Streptococcus mutans [33]): Active
